Laboratory results reported in ChEMBL document CHEMBL1123418, “N-imidazolylchroman-4-ones, N-imidazolyl-1-tetralones, and their alcohols as hypolipemic agents raising high-density lipoproteins” (1986).
“And” between values parts separate entries of the source, which are not always exact repeats. Equal values may be shown once.

Columns and labels:
[1] = tested on: Rattus norvegicus; assay: Percent increase in liver weight in rats when a 50 mg/Kg dose was administered; type: functional
[2] = Percent change in high density lipoprotein cholesterol
[3] = tested on: Rattus norvegicus; assay: Percent change in triglyceride concentration in serum from normocholesterolemic rats at dose 200 mg/kg (po)
[4] = tested on: Rattus norvegicus; assay: Percent change in total cholesterol concentration in serum from normocholesterolemic rats at dose 200 mg/kg (po)
[5] = tested on: Rattus norvegicus; assay: Percent change in low density lipoproteins cholesterol concentration in serum from normocholesterolemic rats at dose 200 mg/kg (po)
[6] = tested on: Rattus norvegicus; assay: Percent change in high density lipoproteins cholesterol concentration in serum from normocholesterolemic rats at dose 200 mg/kg (po)
[7] = tested on: Rattus norvegicus; assay: Percent increase in liver weight in rats when administered perorally; type: functional
[8] = tested on: Rattus norvegicus; assay: Percent change in high density lipoproteins cholesterol concentration in serum from hypercholesterolemic rats at dose 10 mg/kg (po); type: functional
In short: (§1)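 Rats were fed 1.5% cholesterol/0.5% cholic acid diet for 7 days, with compounds given by gavage over the last 4 days as a 0.5% Methocel suspension (0.5 mL/100 g). Rats were fasted overnight, killed on day 8 and bled under light CO₂ anesthesia. HDL was isolated by heparin-MnCl₂ precipitation (8000 rpm, 15 min, 4 °C). Total and HDL cholesterol were measured enzymatically-colorimetrically; % change vs control.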

[9] = tested on: Rattus norvegicus; assay: Percent change in total cholesterol concentration in serum from hypercholesterolemic rats at dose 10 mg/kg (po); type: functional; in short: as §1
[10] = species on record: Rattus norvegicus; assay: Compound was tested in vitro for inhibition of Cholesterol biosynthesis in rat liver slices, % inhibition of [14C]acetate incorporation in cholesterol; type: functional
In short: (§2)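 Liver slices (250 mg) from fed male rats were incubated in Krebs-Ringer bicarbonate, pH 7.4, with 4 mM [2-¹⁴C]acetate under 95% O₂-5% CO₂. Compounds were tested at a final 2 × 10⁻⁴ M, or 5 × 10⁻⁵ M for one compound. ¹⁴C incorporation into cholesterol and into petroleum-ether-soluble nonsaponifiable neutral lipids gave % inhibition; mean of four determinations.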

[11] = species on record: Rattus norvegicus; assay: Compound was tested in vitro for inhibition of Cholesterol biosynthesis in rat liver slices, % inhibition of [14C]acetate incorporation in neutral lipids; type: functional; in short: as §2
[12] = tested on: Rattus norvegicus; assay: Percent change in triglyceride concentration in serum from normocholesterolemic rats at dose 100 mg/kg (po)
[13] = tested on: Rattus norvegicus; assay: Percent change in total cholesterol concentration in serum from normocholesterolemic rats at dose 100 mg/kg (po)
[14] = tested on: Rattus norvegicus; assay: Percent change in low density lipoproteins cholesterol concentration in serum from normocholesterolemic rats at dose 100 mg/kg (po)
[15] = tested on: Rattus norvegicus; assay: Percent change in high density lipoproteins cholesterol concentration in serum from normocholesterolemic rats at dose 100 mg/kg (po)
[16] = tested on: Rattus norvegicus; assay: Compound was tested for Enzyme induction effect in male rats treated for 5 days at dose 50 mg/kg aminopyrine N-demethylase activity(per g) of liver; type: functional
In short: (§3)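 Male OFA-ICO SD rats were dosed orally for 5 days, with test compounds at 50 mg/kg/day and sodium phenobarbital at 75 mg/kg/day. Liver was homogenized in 1.15% KCl-0.01 M phosphate, pH 7.5. Microsomes were spun from the 9000g supernatant at 105000g and assayed for protein, cytochrome P-450, aniline p-hydroxylation (µmol p-aminophenol/20 min) and aminopyrine N-demethylation (µmol HCHO/5 min). Liver/body weight was also recorded. Mean ± SEM of four rats; Dunnett's test.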

[17] = tested on: Rattus norvegicus; assay: Compound was tested for Enzyme induction effect in male rats treated for 5 days at dose 50 mg/kg aniline p-hydroxylase activity(per g) of liver; type: functional; in short: as §3
[18] = tested on: Rattus norvegicus; assay: Compound was tested for Enzyme induction effect in male rats treated for 5 days at dose 50 mg/kg concentration of cytochrome […]( mmol/mg) in protein; type: functional; in short: as §3
[19] = tested on: Rattus norvegicus; assay: Percent change in total cholesterol concentration in serum from hypercholesterolemic rats at dose 50 mg/kg (po); type: functional
[20] = tested on: Rattus norvegicus; assay: Compound was tested for Enzyme induction effect in male rats treated for 5 days at dose 50 mg/kg concentration of microsomal proteins(mg/g) in liver; type: functional, organism-based; design: dose 50 mg/kg; in short: as §3
[21] = tested on: Rattus norvegicus; assay: Percent change in high density lipoproteins cholesterol concentration in serum from hypercholesterolemic rats at dose 50 mg/kg (po); type: functional; in short: as §1
[22] = species on record: Rattus norvegicus; assay: Compound was tested in vitro for inhibition of Cholesterol biosynthesis in rat liver slices, % inhibition of [14C]acetate incorporation in neutral lipids at 5 e10-5 concentration; type: functional; in short: as §2
[23] = species on record: Rattus norvegicus; assay: Compound was tested in vitro for inhibition of Cholesterol biosynthesis in rat liver slices, % inhibition of [14C]acetate incorporation in cholesterol at 5 e10-5 concentration; type: functional; in short: as §2
[24] = Compound was tested for Enzyme induction effect in male rats treated for 5 days at dose 50 mg/kg ratio of % liver weight to % body weight; type: functional; in short: as §3
[25] = tested on: Rattus norvegicus; assay: Compound was tested for Hepatic peroxisomal proliferation effect in male rats treated for 7 days at dose 50 mg/kg carnitine acetyl transferase activity(per mg) of protein; type: functional
In short: (§4)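 Male OFA-ICO SD rats received oral doses of 50 mg/kg/day for 1 week. Liver was homogenized in 0.25 M sucrose-0.01 M phosphate-0.1% ethanol, pH 7, then diluted in incubation buffer with 0.1% Triton X-100 and centrifuged. Supernatants were assayed for catalase (K, sec⁻¹), carnitine acetyltransferase (nmol CoASH/min) and cyanide-insensitive palmitoyl-CoA oxidation (nmol NAD⁺ reduced/min). Mean ± SEM of three rats; Dunnett's test.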

[26] = tested on: Rattus norvegicus; assay: Compound was tested for Hepatic peroxisomal proliferation effect in male rats treated for 7 days at dose 50 mg/kg protein; type: functional
[27] = tested on: Rattus norvegicus; assay: Compound was tested for Hepatic peroxisomal proliferation effect in male rats treated for 7 days at dose 50 mg/kg palmitoyl-CoA oxidation activity(per mg) of protein; type: functional; in short: as §4
[28] = tested on: Rattus norvegicus; assay: Compound was tested for Hepatic peroxisomal proliferation effect in male rats treated for 7 days at dose 50 mg/kg concentration of hepatic proteins(mg/g) in liver; type: functional, organism-based; design: dose 50 mg/kg
[29] = tested on: Rattus norvegicus; assay: Compound was tested for Enzyme induction effect in male rats treated for 5 days at dose 75 mg/kg aminopyrine N-demethylase activity(per g) of liver; type: functional; conditions: dose 50 mg/kg; in the assay text read “50 mg/kg” for “75 mg/kg”; in short: as §3
[30] = tested on: Rattus norvegicus; assay: Compound was tested for Enzyme induction effect in male rats treated for 5 days at dose 75 mg/kg aniline p-hydroxylase activity(per g) of liver; type: functional; conditions: dose 50 mg/kg; in the assay text read “50 mg/kg” for “75 mg/kg”; in short: as §3
[31] = tested on: Rattus norvegicus; assay: Compound was tested for Enzyme induction effect in male rats treated for 5 days at dose 75 mg/kg concentration of cytochrome […]( mmol/mg) in protein; type: functional; conditions: dose 50 mg/kg; in the assay text read “50 mg/kg” for “75 mg/kg”; in short: as §3
[32] = Compound was tested for Enzyme induction effect in male rats treated for 5 days at dose 75 mg/kg ratio of % liver weight to % body weight; type: functional; conditions: dose 50 mg/kg; in the assay text read “50 mg/kg” for “75 mg/kg”; in short: as §3
[33] = Compound was tested for Hepatic peroxisomal proliferation effect in male rats treated for 7 days at dose 50 mg/kg ratio of % liver weight to % body weight; type: functional
[34] = tested on: Rattus norvegicus; assay: Percent change in triglyceride concentration in serum from normocholesterolemic rats at dose 50 mg/kg (po)
[35] = tested on: Rattus norvegicus; assay: Percent change in low density lipoproteins cholesterol concentration in serum from normocholesterolemic rats at dose 50 mg/kg (po)
[36] = tested on: Rattus norvegicus; assay: Compound was tested for Enzyme induction effect in male rats treated for 5 days at dose 50 mg/kg concentration of microsomal proteins(mg/g) in liver
[37] = tested on: Rattus norvegicus; assay: Percent change in total cholesterol concentration in serum from hypercholesterolemic rats at dose 40 mg/kg (po); type: functional
[38] = tested on: Rattus norvegicus; assay: Percent change in high density lipoproteins cholesterol concentration in serum from hypercholesterolemic rats at dose 40 mg/kg (po); type: functional; in short: as §1
[39] = tested on: Rattus norvegicus; assay: Percent change in total cholesterol concentration in serum from hypercholesterolemic rats at dose 42.5 mg/kg (po); type: functional
[40] = tested on: Rattus norvegicus; assay: Percent change in high density lipoproteins cholesterol concentration in serum from hypercholesterolemic rats at dose 42.5 mg/kg (po); type: functional; in short: as §1
[41] = tested on: Rattus norvegicus; assay: Percent change in total cholesterol concentration in serum from hypercholesterolemic rats at dose 30 mg/kg (po); type: functional; in short: as §1
[42] = tested on: Rattus norvegicus; assay: Percent change in high density lipoproteins cholesterol concentration in serum from hypercholesterolemic rats at dose 30 mg/kg (po); type: functional; in short: as §1
[43] = tested on: Rattus norvegicus; assay: Percent change in total cholesterol concentration in serum from hypercholesterolemic rats at dose 21 mg/kg (po); type: functional; in short: as §1
[44] = tested on: Rattus norvegicus; assay: Percent change in high density lipoproteins cholesterol concentration in serum from hypercholesterolemic rats at dose 21 mg/kg (po); type: functional; in short: as §1

Structure (SMILES): CCOC(=O)C(C)(C)Oc1ccc(Cl)cc1 [CLOFIBRATE]
- Change [1]: 25%
- Percent change in HDL cholesterol [2]: 13
- Change [3]: -52%
- Change [4]: -35%
- Change [5]: -40%
- Change [6]: -32%

Structure (SMILES): COc1ccc2c(c1)CCC(n1ccnc1)C2=O (stereo not given)
- Change [7]: 0%
- Change [8]: 34%
- Change [9]: -37%

Structure (SMILES): CCCCCCCCCCCCn1ccnc1
- Inhibition [10]: 66%
- Inhibition [11]: 14%

Structure (SMILES): CC(C)OC(=O)C(C)(C)Oc1ccc(C(=O)c2ccc(Cl)cc2)cc1 [FENOFIBRATE]
- Change [1]: 38%
- Percent change in HDL cholesterol [2]: 7
- Change [12]: -50%
- Change [13]: -28%
- Change [14]: -31%
- Change [15]: -27%

Structure (SMILES): O=C1c2ccc(O)c(Br)c2CCC1n1ccnc1 (stereo not given)
- Change [7]: 13%
- Activity [16]: 1.69
- Activity [17]: 0.67
- Activity [18]: 0.98
- Change [19]: -44%
- Concentration [20]: 28
- Change [21]: 109%
- Inhibition [22]: 0%
- Inhibition [23]: 0%
- Ratio [24]: 3.24%

Structure (SMILES): Cc1cccc(Nc2cc(Cl)nc(SCC(=O)NCCO)n2)c1C [PIRINIXIL]
- Change [1]: 42%
- Change [7]: 54%
- Activity [25]: 69.8
- Activity [26]: 58.8
- Activity [27]: 16.2
- Change ([19]; 50 mg/kg): -43% and -23%
- Concentration [28]: 237
- Activity [29]: 0.69
- Activity [30]: 0.64
- Activity [31]: 0.82
- Ratio [32]: 4.99%
- Ratio [33]: 5.31%
- Percent change in HDL cholesterol [2]: -9
- Change [34]: -48%
- Change [35]: -19%
- Concentration [36]: 25

Structure (SMILES): O=C(O)c1cccc2c1C(=O)C(n1ccnc1)CC2 (stereo not given)
- Change [7]: -4%
- Change [37]: -19%
- Change [38]: -9%

Structure (SMILES): CC1Oc2ccc(C(=O)O)cc2C(=O)C1n1ccnc1 (stereo not given)
- Change [7]: 3%
- Change [39]: -12%
- Change [40]: -18%

Structure (SMILES): O=C1c2ccc(Br)cc2CCC1n1ccnc1 (stereo not given)
- Change [7]: 31%
- Change [41]: -84%
- Change [42]: 228%

Structure (SMILES): CC1Oc2cc(O)c(Br)cc2C(=O)C1n1ccnc1 (stereo not given)
- Change [7]: 1%
- Change [43]: -10%
- Change [44]: 2%
